From ChEMBL document CHEMBL1140844, “2-[(3-Methoxyphenylethyl)phenoxy]-based ABCB1 inhibitors: effect of different basic side-chains on their biological properties” (J Med Chem, 2008)
pIC50, pKi: −log10 of the molar value.

Assays:
[1] = biological target: T1, ATP-dependent translocase ABCB1 (Homo sapiens, UniProt P08183); assay: Inhibition of ABCB1
[2] = biological target: T2, Broad substrate specificity ATP-binding cassette transporter ABCG2 (Homo sapiens, UniProt Q9UNQ0); assay: Inhibition of ABCG2
T2 sequence (Q9UNQ0 whole entry): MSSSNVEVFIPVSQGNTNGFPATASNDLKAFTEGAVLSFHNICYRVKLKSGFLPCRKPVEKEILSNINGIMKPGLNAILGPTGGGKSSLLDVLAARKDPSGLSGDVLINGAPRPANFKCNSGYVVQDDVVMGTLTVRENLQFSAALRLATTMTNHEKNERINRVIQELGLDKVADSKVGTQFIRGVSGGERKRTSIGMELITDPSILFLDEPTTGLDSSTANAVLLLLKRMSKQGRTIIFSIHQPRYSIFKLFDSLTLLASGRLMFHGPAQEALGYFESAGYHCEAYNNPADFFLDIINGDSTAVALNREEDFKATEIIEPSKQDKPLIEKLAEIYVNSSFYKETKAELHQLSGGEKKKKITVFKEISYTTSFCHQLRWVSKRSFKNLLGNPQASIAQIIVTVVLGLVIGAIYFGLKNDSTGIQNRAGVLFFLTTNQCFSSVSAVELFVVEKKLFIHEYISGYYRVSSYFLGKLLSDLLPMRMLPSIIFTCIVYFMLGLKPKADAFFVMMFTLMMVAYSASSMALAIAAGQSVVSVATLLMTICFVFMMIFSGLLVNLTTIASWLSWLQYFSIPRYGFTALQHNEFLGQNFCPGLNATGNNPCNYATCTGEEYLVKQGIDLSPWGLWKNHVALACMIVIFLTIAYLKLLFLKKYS

[3] = biological target: T1, ATP-dependent translocase ABCB1; assay: Inhibition of ABCB1 in human Caco-2 cells assessed as ATPase activation at 100 uM after 2 hrs; format: cell-based; details: caco-2, 2 h
Method in brief: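 Caco-2 cells seeded at 2 × 10⁴ cells/well and held overnight at 37 °C, 5% CO2. Exposed to compound in complete medium for 2 h at 37 °C. Cells then lysed and ATP read by luciferase luminescence after 10 min dark adaptation. Tested at 100 µM; a positive response is reported as a percentage.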

[4] = biological target: T1, ATP-dependent translocase ABCB1; assay: Inhibition of ABCB1-mediated [3H]vinblastine transportation in human Caco-2 cells; format: cell-based
Method in brief: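 Caco-2 monolayers grown 21 days (TEER >800 Ω × cm²). 20 nM [3H]vinblastine added to the basolateral side with or without compound (200 nM–400 µM) for 120 min at 37 °C. Appearance on the apical side measured by scintillation counting. IC50 from nonlinear fit. Mean of three experiments, triplicate samples.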

[5] = biological target: T1, ATP-dependent translocase ABCB1; assay: Inhibition of ABCB1 transfected in MDCK cells assessed as increase in calcein-AM accumulation; format: cell-based
ABCG2 = biological target: T3, ABCG2 (Homo sapiens, UniProt Q9UNQ0); assay: Inhibition of ABCG2 in human Caco-2 cells assessed as [3H]mithoxatrone accumulation at 100 uM; format: cell-based; details: probe [3H]mithoxatrone
T3 sequence (Q9UNQ0 whole entry): T2 sequence (Q9UNQ0 whole entry)
Method in brief: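 Caco-2 monolayers grown 21 days (TEER >800 Ω × cm²). 20 nM [3H]mitoxantrone added basolaterally with or without compound at 100 µM, 120 min at 37 °C. Apical appearance measured by scintillation counting. Result is % inhibition from the radioactivity difference with and without compound.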

[6] = biological target: T4, 5-hydroxytryptamine receptor 1A (Homo sapiens, UniProt P08908); assay: Displacement of [3H]8-OH-DPAT from human cloned 5-HT1A receptor expressed in human HeLa cells; format: cell-based
T4 sequence (P08908 whole entry): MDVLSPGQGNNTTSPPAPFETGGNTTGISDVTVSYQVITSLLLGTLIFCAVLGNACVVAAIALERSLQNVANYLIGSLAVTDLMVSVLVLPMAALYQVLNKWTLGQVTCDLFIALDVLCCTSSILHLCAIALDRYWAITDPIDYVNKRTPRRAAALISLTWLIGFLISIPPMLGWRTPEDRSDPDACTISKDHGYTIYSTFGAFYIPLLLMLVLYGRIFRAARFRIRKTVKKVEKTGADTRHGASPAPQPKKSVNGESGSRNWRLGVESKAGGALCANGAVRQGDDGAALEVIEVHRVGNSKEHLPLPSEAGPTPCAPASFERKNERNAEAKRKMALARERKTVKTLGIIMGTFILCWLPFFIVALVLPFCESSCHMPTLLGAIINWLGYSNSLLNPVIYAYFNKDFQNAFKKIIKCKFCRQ
Method in brief: (§1)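 Compounds at 0.1 nM–10 µM in 50 mM Tris-HCl pH 7.4, 5 mM MgSO4, 120 min at 37 °C. Filtered on PEI-soaked GF/C. Nonspecific binding with 10 µM 8-OH-DPAT. […] Mean of three experiments, triplicate samples.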

D(2) dopamine receptor [7] = biological target: T5, D(2) dopamine receptor (Homo sapiens, UniProt P14416); assay: Displacement of [3H]spiroperidol from human cloned dopaminergic D2 receptor expressed in rat C6 cells; format: cell-based
[8] = biological target: T6, 5-hydroxytryptamine receptor 1A (Homo sapiens) (UniProt P08908); assay: Displacement of [3H]8-OH-DPAT from human cloned 5-HT1A receptor expressed in human HeLa cells at 10 uM; format: cell-based; method in brief: as §1
T6 sequence (whole entry): T4 sequence (P08908 whole entry)

D(2) dopamine receptor [9] = biological target: T5, D(2) dopamine receptor; assay: Displacement of [3H]spiroperidol from human cloned dopaminergic D2 receptor expressed in rat C6 cells at 10 uM; format: cell-based
Method in brief: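 Buffer was 50 mM Tris, 10 mM MgCl2, 1 mM EDTA, pH 7.4. Incubated 60 min at 27 °C, then filtered on PEI-soaked GF/C. Nonspecific binding with 10 µM haloperidol.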

Caco-2 = assay: Ratio of apparent permeability from basolateral to apical over apical to basolateral side of human Caco-2 cells after 120 mins by UV-visible spectroscopy; details: caco-2, 2 h

T5 sequence (P14416 whole entry): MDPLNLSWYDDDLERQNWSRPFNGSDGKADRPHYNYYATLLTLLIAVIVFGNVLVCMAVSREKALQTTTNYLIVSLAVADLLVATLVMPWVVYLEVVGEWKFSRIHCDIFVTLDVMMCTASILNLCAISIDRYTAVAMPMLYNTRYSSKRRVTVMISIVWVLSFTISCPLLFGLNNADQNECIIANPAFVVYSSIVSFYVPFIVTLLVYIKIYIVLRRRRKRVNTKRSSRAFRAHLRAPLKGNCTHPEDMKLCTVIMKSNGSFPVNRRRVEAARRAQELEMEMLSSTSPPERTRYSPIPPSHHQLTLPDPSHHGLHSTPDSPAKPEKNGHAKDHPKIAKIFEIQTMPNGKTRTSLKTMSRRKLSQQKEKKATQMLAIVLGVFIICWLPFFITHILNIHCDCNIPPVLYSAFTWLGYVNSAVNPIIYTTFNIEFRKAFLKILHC
T1 sequence (P08183 whole entry): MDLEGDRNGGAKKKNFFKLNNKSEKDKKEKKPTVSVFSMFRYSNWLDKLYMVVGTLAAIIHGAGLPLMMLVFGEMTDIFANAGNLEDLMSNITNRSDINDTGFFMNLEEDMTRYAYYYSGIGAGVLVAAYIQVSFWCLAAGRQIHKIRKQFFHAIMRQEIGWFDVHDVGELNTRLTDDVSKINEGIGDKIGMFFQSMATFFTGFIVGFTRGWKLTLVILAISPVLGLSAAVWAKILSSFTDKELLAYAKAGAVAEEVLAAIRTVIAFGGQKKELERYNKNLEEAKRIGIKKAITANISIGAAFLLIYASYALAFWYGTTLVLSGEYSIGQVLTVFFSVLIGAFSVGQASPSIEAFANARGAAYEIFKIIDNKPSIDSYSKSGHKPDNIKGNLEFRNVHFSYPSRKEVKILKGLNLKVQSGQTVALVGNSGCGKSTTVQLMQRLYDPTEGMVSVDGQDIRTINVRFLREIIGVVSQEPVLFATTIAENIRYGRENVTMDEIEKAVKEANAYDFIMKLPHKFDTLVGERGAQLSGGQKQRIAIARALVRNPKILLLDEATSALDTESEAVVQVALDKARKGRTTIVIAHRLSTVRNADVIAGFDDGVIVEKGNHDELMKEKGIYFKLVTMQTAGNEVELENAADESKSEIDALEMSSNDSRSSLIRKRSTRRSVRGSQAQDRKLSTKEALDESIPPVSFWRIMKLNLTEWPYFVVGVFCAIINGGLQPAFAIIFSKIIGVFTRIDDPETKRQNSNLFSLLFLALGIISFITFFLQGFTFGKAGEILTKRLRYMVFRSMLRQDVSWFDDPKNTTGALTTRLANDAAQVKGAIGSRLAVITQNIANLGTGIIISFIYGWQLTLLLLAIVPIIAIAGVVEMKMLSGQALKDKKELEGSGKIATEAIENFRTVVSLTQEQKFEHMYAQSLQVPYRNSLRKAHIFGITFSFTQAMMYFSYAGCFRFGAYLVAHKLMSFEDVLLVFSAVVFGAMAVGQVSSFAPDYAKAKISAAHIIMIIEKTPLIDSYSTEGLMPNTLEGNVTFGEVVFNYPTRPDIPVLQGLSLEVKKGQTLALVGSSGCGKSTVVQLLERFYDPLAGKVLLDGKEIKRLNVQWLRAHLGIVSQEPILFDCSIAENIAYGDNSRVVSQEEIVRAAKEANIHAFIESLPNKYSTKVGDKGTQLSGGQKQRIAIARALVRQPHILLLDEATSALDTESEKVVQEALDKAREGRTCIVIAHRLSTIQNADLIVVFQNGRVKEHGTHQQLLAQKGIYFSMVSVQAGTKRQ

| Structure (SMILES) | pIC50 [1] | pIC50 [2] | Activity [3] | pIC50 [4] | pIC50 [5] | inhibition at 100 µM (ABCG2) | pKi [6] | pKi (D(2) dopamine receptor [7]) | inhibition [8] | inhibition (D(2) dopamine receptor [9]) | Ratio (Caco-2) |
| --- | --- | --- | --- | --- | --- | --- | --- | --- | --- | --- | --- |
| COc1cccc(CCc2ccccc2NCc2ccc(OC)c(OC)c2)c1 | 6.74 | 6.30 |  |  |  |  |  |  |  |  |  |
| COc1cccc(CCc2ccccc2OCCCCN2CCN(c3cccc(C(F)(F)F)c3)CC2)c1 |  |  | Not Active | 6.12 | 5.75 | 24% | < 5.30 | < 6.00 | 36% | 27% | 4.4 |
| COc1cccc(CCc2ccccc2OCCCCN2CCN(c3ncccn3)CC2)c1 |  |  | Not Active | 6.70 | 5.93 | 16% | 6.25 | 6.07 |  |  | 8.2 |
| COc1cccc(CCc2ccccc2OCc2ccc(OC)c(OC)c2)c1 | 6.19 | 3.82 |  |  |  |  |  |  |  |  |  |
